# Assay outcomes from PubChem BioAssay.
# An excerpt weighted towards active compounds, which were near 1.8% of everything screened.
# HNF4A DNA FP: change in binding of human HNF4 alpha to DNA. P41235. HNF4a-FITC DNA binding, fluorescence polarization, 1 h. activity change, % at 10 µM. 360,000 tested, 0.3% active. AID 1224865; in the data active = activity change above about 30%, passing the limit was not always enough
# CSN inh: inhibitors of human CSN-mediated cullin deneddylation; AID 651999; 360,000 tested, 0.38% active; Purified CSN, SCF-Nedd8-OG deneddylation, fluorescence polarization; Q92905; inhibition, % at 12.5 µM;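 active = pattern-corrected inhibition above about 35%, with an unprinted fluorescence ratio check between 0.5 and 1.5, limit read from the data, passing the limit was not always enough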
#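 Assay system: purified human Csn5 enzyme expressed in HEK293T cells; Input: 0.24 nM Csn5 enzyme, final concentration; Reagent: 10 nM SCFSkp2-Nedd8OG; Compound dosing: 12.5 µM single point; Times: reaction 90 min, room temperature; Technique: fluorescence polarization readout.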
# Rpn11 inh: blocks the human proteasome subunit Rpn11. human 26S proteasome, Ub4-pepOG fluorescence polarization; 20S core pre-blocked with epoxomicin. 360,000 tested, 0.59% active. O00487. calls only at 20 µM;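 active = inhibition at 20 µM, scaled to each plate's controls, above about 33%, limit read from the data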
# Target sequence (O00487 whole entry, looked up): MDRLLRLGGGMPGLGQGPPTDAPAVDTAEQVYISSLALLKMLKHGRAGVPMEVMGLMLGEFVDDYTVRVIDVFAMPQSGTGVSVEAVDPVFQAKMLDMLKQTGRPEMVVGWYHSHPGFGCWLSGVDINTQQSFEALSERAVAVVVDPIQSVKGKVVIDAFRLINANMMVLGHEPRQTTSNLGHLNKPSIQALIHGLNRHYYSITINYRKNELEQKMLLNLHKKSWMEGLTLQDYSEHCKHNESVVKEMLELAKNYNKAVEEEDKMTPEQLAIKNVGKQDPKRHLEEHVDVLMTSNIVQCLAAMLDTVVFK
# SENP1 inh: blocks the human SENP1 SUMO protease catalytic domain | 360,000 tested, 0.21% active | inhibition, % at 10 µM | recombinant SENP1 catalytic domain, CyPet-SUMO1-YPet FRET cleavage | Q9P0U3 | AID 624204;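 active = inhibition at least 30% at 10 µM, raw YFP signal under a set limit, fluorescence ratio 0.5 to 1.5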
# Target sequence (Q9P0U3 419-644 limits assumed): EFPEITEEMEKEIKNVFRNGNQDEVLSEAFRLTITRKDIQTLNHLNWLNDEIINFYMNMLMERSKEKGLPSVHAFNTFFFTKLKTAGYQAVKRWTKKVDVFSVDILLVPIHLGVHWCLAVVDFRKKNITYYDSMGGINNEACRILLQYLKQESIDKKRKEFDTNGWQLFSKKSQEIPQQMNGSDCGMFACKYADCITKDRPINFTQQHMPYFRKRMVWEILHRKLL
#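 Compound: 10 µM single point, 0.5% DMSO; Test system: hSENP1 catalytic domain, recombinant; Timing: 50 min reaction at room temperature; Technique: FRET, CFP and YFP emission; Control set: no-enzyme wells low, DMSO-plus-enzyme wells high control.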
# UBC9 SUMO inh: blocks human SUMOylation mediated by UBC9 | 290,000 tested, 0.36% active | inhibition, % at 35 µM | P63279 | HTRF SUMOylation assay, SAE1/SAE2 + UBC9, in vitro | AID 2006; in the data active = inhibition above about 50%, passing the limit was not always enough
# Target sequence (P63279 whole entry, looked up): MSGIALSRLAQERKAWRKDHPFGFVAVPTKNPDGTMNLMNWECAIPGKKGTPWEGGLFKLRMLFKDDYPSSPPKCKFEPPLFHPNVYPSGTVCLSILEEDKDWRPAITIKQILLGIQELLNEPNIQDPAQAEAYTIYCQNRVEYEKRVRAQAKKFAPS
# TPT1 inh: blocks Candida albicans tRNA 2'-phosphotransferase; recombinant caTPT1, FP RNA substrate dephosphorylation; inhibition, % at 5 µM; 300,000 tested, 0.81% active; AID 1962;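 active = inhibition above the mean of all tested compounds plus 3 SD, set per screening campaign, cut at about 24% in these data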
# TPT1 inh confirm: confirmation of Candida albicans TPT1 inhibitors; inhibition, % at 5 µM; shares compounds with TPT1 inh; recombinant caTPT1, fluorescence polarization, RNase T1 coupled; 2,400 tested, 74% active; AID 2149;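 active = inhibition above the primary screen limit, the mean inhibition of all tested compounds plus 3 SD, cut at about 25% in these data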
# RNase T1 inh: counter-screen for TPT1 inhibitors: inhibitors of Aspergillus oryzae RNase T1. inhibition, % at 5 µM. RNase T1 cleavage, fluorescence polarization, 1536-well. shares compounds with TPT1 inh. AID 2153. 2,400 tested, 83% active;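 active = inhibition above the solvent-only control well mean plus 3 SD, limit set per screening run, cut at about 23% in these data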;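 also: inhibitors block cleavage so intact labeled substrate keeps polarization high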
# Rpn11 inh conf: confirmation of human proteasome Rpn11 inhibitors; purified human 26S proteasome, Ub4-pepOG fluorescence polarization; proteasome pretreated with epoxomicin; inhibition, % at 20 µM; shares compounds with Rpn11 inh; 1,900 tested, 29% active
# MMP-2 counter: MMP-2 (human) inhibition counter-screen | shares compounds with Rpn11 inh | recombinant MMP-2, FRET peptide cleavage fluorescence | inhibition, % at 20 µM | 1,900 tested, 4% active | AID 602330;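 also: human MMP-2 activated beforehand with APMA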
# Thrombin FP: thrombin (bovine) inhibition counter-screen; shares compounds with Rpn11 inh; bovine thrombin cleavage of Ub4-pepOG, fluorescence polarization; inhibition, % at 20 µM; 1,900 tested, 13% active; AID 602333;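 active = mean inhibition at least 40% at 20 µM, or signal 3 deviations below plate average, so some actives read negative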
# Hits are given with their value; - = inactive; . = not tested or not shown; + = active, no number. Rule as the data show it, unless noted: active = inhibition above about 40%; inactive = the rest.
SMILES,HNF4A DNA FP,CSN inh,Rpn11 inh,SENP1 inh,UBC9 SUMO inh,TPT1 inh,TPT1 inh confirm,RNase T1 inh,Rpn11 inh conf,MMP-2 counter,Thrombin FP
C=CCSc1nc(C)c(CC(=C)C)c(=O)[nH]1,-,-,-,-,-,-,.,.,.,.,.
CCCCCN1C=CC=C/C1=C\C=C(C#N)C#N,-,-,-,-,-,41,44,58,.,.,.
CCOC(=O)c1c(C)[nH]c(C(=O)OCC(=O)N(CC)c2c(N)n(Cc3ccccc3)c(=O)[nH]c2=O)c1C,-,-,-,-,.,.,.,.,.,.,.
COC(=O)NCC(C)OC(=O)Nc1ccc(Cl)cc1 (stereo not given),-,-,-,-,-,-,.,.,.,.,.
Cc1nc(S/C(=C\c2ccc(OCc3ccccc3Cl)cc2)C(=O)O)n[nH]1,-,-,-,-,-,-,.,.,.,.,.
O=C(Nc1nc2c(s1)CN(Cc1ccccc1)CC2)c1c(F)cccc1F,-,-,+,-,-,24.4,36.8,48.8,-,-,-
COc1ccccc1NS(=O)(=O)c1cc([N+](=O)[O-])ccc1N/N=C/c1sc(N2CCOCC2)nc1-c1ccccc1,75,53,.,-,-,97,111,110,.,.,.
COCCNC(=O)Nc1ccc2nc(-c3cccs3)c(-c3cccs3)nc2c1,-,-,-,-,-,-,.,.,.,.,.
COc1cc(/C=C2/C(=O)N(c3cccc(Br)c3)N=C2C)cc(OC)c1O,-,-,+,-,-,69.9,86.4,90.6,80.2,-,59.9
CCc1nnc(NC(=O)c2sc3nc4cc(C)ccc4cc3c2N)s1,-,-,+,-,-,27,28,41,-,-,-
CSCCC(C(=O)Nc1c(C)cccc1C)N(Cc1ccccc1)Cc1ccccc1 (stereo not given),-,-,-,-,.,.,.,.,.,.,.
O=[N+]([O-])c1ccc(N/N=C/c2cn(-c3ccccc3)nc2-c2ccccc2)cc1,-,-,+,-,-,118.2,103.3,111.0,-,-,-
Cc1c(O)ccc(/C(Cc2ccc3ccccc3n2)=N\N)c1O,-,-,+,-,-,29.1,36.2,47.0,-,-,-
COc1ccccc1NS(=O)(=O)c1cc([N+](=O)[O-])ccc1N/N=C/c1c[nH]c2ccccc12,71.7,-,+,-,-,128.9,106.2,107.0,-,-,-
O=C(CSc1ccc(-c2ccccn2)nn1)N1CCc2ccccc21,-,-,-,-,-,-,.,.,.,.,.
COc1cc(/C=C(/C#N)C(=O)NC(C)c2ccccc2)cc(OC)c1O (stereo not given),-,-,+,-,-,65.9,106.7,107.5,-,-,-
N#CCCN(Cc1cccs1)C(=O)Nc1ccccc1,-,-,-,-,-,-,.,.,.,.,.
O=C(C(c1ccccc1)c1ccccc1)N1CCN(Cc2ccco2)CC1,-,-,-,-,-,-,.,.,.,.,.
CCOc1ccc(N2C(=O)C3Sc4[nH]c(=O)sc4C(/C=C/c4ccccc4)C3C2=O)cc1 (stereo not given),-,-,.,-,-,50.9,34.2,40.5,.,.,.
CCOC(=O)C1(Cc2cccc(F)c2)CCN(Cc2nc(CC)[nH]c2C)CC1,75.4,-,.,-,-,87.2,102.1,107.2,.,.,.
CCN(CCO)c1ccc(N=Nc2cc(C)[nH]n2)cc1,47.0,-,+,-,-,25.3,33.6,42.4,42.1,-,-
COC(C)c1oc2c(C)c3oc(=O)cc(C)c3cc2c1C (stereo not given),-,-,-,-,.,-,.,.,.,.,.
O=C(N/N=C/c1c(O)ccc2ccccc12)C(=O)N1CCCC1,-,-,-,-,.,.,.,.,.,.,.
CC1(C)NC(=O)N(CC(O)Cn2nnc3ccccc32)C1=O (stereo not given),-,-,-,-,-,-,.,.,.,.,.
CSc1nsc(/C=C/Nc2ccc(F)cc2F)c1C#N,42.1,-,+,-,-,54.1,72.1,89.0,-,-,-
SMILES,HNF4A DNA FP,CSN inh,Rpn11 inh,SENP1 inh,UBC9 SUMO inh,TPT1 inh,TPT1 inh confirm,RNase T1 inh,Rpn11 inh conf,MMP-2 counter,Thrombin FP
CCOC(=O)Cc1csc(NC(=O)c2sc3nc4ccc(C)cc4cc3c2N)n1,38,-,+,-,-,26,51,62,77,-,41
CCOC(=O)c1ccc(/C=C2/C=C(c3ccccc3)N(c3ccc(Cl)c(C(=O)O)c3)C2=O)cc1,-,-,+,-,-,61.9,74.4,80.2,155.7,-,152.5
O=C(c1ccco1)N1CCN(c2cc(=O)n(C3CCCCC3)c(=O)[nH]2)CC1,-,-,-,-,-,-,.,.,.,.,.
CCCCCC/C(C)=C1/SC(=S)NC1=O,-,-,+,-,-,51.2,-,-,-,-,-
CCn1c2ccccc2c2cc(NC(=O)CN(C)CC(=O)Nc3ccc(N4CCOCC4)cc3)ccc21,-,-,-,-,-,-,.,.,.,.,.
Cn1cccc1CC(=O)N/N=C/c1cccc2ccccc12,-,-,-,-,-,33,-,30,.,.,.
CCOC(=O)c1c(-c2ccccc2)csc1NC(=O)/C(C#N)=C/c1ccc(O)c(OC)c1,-,-,.,-,-,177.8,192.0,174.1,.,.,.
O=C(NCc1ccc(F)c(F)c1)C1CCC(=O)N(CC2CCCCC2)C1 (stereo not given),-,-,-,-,-,-,.,.,.,.,.
Cc1cc(O)c(C(C)C)cc1N=Cc1ccccc1[N+](=O)[O-],-,-,-,-,.,.,.,.,.,.,.
CCC1=C(OC(=O)N(CC)CC)N2C(=O)OC(=NCCc3c[nH]c4ccccc34)[C@]2(C)[C@H]2C1=CC[C@H]1C(=O)NC(=O)[C@H]12,-,-,-,-,-,-,.,.,.,.,.
O=C(c1ccc(S(=O)(=O)NCc2ccco2)cc1)N1CCCC(C(F)(F)F)C1 (stereo not given),-,-,-,-,.,-,.,.,.,.,.
CCc1ccc(-n2c(=S)sc3c(=O)n(-c4ccccc4C)c(SCC(=O)O)nc32)cc1,-,-,-,-,-,-,.,.,.,.,.
COc1ccc(/C=C(\NC(=O)c2ccc(C)cc2)C(=O)NCCCN2CCOCC2)cc1OC,-,-,-,-,-,-,.,.,.,.,.
